{"source": "ChEMBL document CHEMBL4346672", "about": "“Antimicrobial and KPC/AmpC inhibitory activity of functionalized benzosiloxaboroles” (Eur J Med Chem, 2019)", "key": {"[1]": {"system": "Candida tropicalis", "assay": "Antifungal activity against Candida tropicalis IBA 171 assessed as diameter of zone inhibition incubated for 24 hrs by CLSI disc diffusion method", "assay_type": "functional", "summary_of_the_method": "(§1)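 Yeast disc diffusion on Mueller-Hinton agar supplemented with 2% glucose and 0.5 mg/L methylene blue. Compounds in DMSO. Yeasts subcultured on Sabouraud dextrose agar before testing. Zones read after 35 °C, 24 h.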"}, "[2]": {"system": "Pichia kudriavzevii", "assay": "Antifungal activity against Candida krusei ATCC 6258 assessed as diameter of zone inhibition incubated for 24 hrs by CLSI disc diffusion method", "assay_type": "functional", "summary_of_the_method": "as §1"}, "[3]": {"system": "Escherichia coli", "assay": "Antibacterial activity against Escherichia coli ATCC 25922 assessed as fold reduction of MIC in presence of efflux pump inhibitor PAbetaN incubated for 18 hrs by CLSI broth microdilution method", "assay_type": "functional", "summary_of_the_method": "(§2)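 MICs determined with and without PAβN at 50 mg/L in Mueller-Hinton broth containing 1 mM MgSO₄. 2-fold serial dilutions per CLSI. Fold change taken from the paired MICs after 35 °C, 18 h.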"}, "[4]": {"system": "Enterococcus faecalis", "assay": "Antibacterial activity against Enterococcus faecalis ATCC 29212 assessed as diameter of zone inhibition measured after 18 hrs by CLSI disc diffusion method", "assay_type": "functional", "summary_of_the_method": "(§3)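 Disc diffusion on Mueller-Hinton II agar. Compounds dissolved in DMSO. Strains stored at -80 °C and subcultured twice on tryptic soy agar before testing. Inhibition zones read after 35 °C, 18 h.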"}, "[5]": {"system": "Enterococcus faecium", "assay": "Antibacterial activity against Enterococcus faecium ATCC 6057 assessed as diameter of zone inhibition measured after 18 hrs by CLSI disc diffusion method", "assay_type": "functional", "summary_of_the_method": "as §3"}, "[6]": {"system": "Klebsiella pneumoniae", "conditions": "ATCC 13883"}, "[7]": {"system": "Klebsiella pneumoniae", "assay": "Antibacterial activity against Klebsiella pneumoniae ATCC 13883 assessed as fold reduction of MIC in presence of efflux pump inhibitor PAbetaN incubated for 18 hrs by broth microdilution method", "assay_type": "functional", "summary_of_the_method": "as §2"}, "[8]": {"system": "Proteus mirabilis", "assay": "Antibacterial activity against Proteus mirabilis ATCC 12453 assessed as diameter of zone inhibition measured after 18 hrs by CLSI disc diffusion method", "assay_type": "functional", "summary_of_the_method": "as §3"}, "[9]": {"system": "Candida parapsilosis", "assay": "Antifungal activity against Candida parapsilosis ATCC 22019 assessed as decrease in fungal cell growth at 0.78 to 12.5 mg/L incubated for 24 hrs by CLSI broth dilution method", "assay_type": "functional", "conditions": "Lodderomyces parapsilosis, ATCC 22019, 24 h", "summary_of_the_method": "(§4)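 Yeast broth dilution in RPMI 1640 with 2% glucose, compounds in DMSO. Yeasts pre-grown on Sabouraud dextrose agar. Growth read after 35 °C, 24 h.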"}, "[10]": {"system": "Bordetella bronchiseptica", "assay": "Antibacterial activity against Bordetella bronchiseptica ATCC 4617 measured after 18 hrs by CLSI broth dilution method", "assay_type": "functional", "conditions": "ATCC 4617, 18 h", "summary_of_the_method": "(§5)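 Broth MIC in Mueller-Hinton II broth following CLSI, compounds dissolved in DMSO. Strains subcultured twice on tryptic soy agar before testing. Growth read after 35 °C, 18 h.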"}, "[11]": {"system": "Stenotrophomonas maltophilia", "assay": "Antibacterial activity against Stenotrophomonas maltophilia ATCC 13637 measured after 18 hrs by CLSI broth dilution method", "assay_type": "functional", "conditions": "ATCC 13637, 18 h", "summary_of_the_method": "as §5"}, "[12]": {"system": "Bacillus subtilis", "assay": "Antibacterial activity against Bacillus subtilis ATCC 6633 assessed as diameter of zone inhibition measured after 18 hrs by CLSI disc diffusion method", "assay_type": "functional", "summary_of_the_method": "as §3"}, "[13]": {"system": "Burkholderia cepacia", "assay": "Antibacterial activity against Burkholderia cepacia ATCC 25416 assessed as diameter of zone inhibition measured after 18 hrs by CLSI disc diffusion method", "assay_type": "functional", "summary_of_the_method": "as §3"}, "[14]": {"system": "Meyerozyma guilliermondii", "assay": "Antifungal activity against Candida guilliermondii IBA 155 assessed as decrease in fungal cell growth at 0.78 to 12.5 mg/L incubated for 24 hrs by CLSI broth dilution method", "assay_type": "functional", "conditions": "IBA 155, 24 h", "summary_of_the_method": "as §4"}, "[15]": {"system": "Enterococcus faecium", "assay": "Antibacterial activity against Enterococcus faecium ATCC 6057 measured after 18 hrs by CLSI broth dilution method", "assay_type": "functional", "conditions": "ATCC 6057, 18 h", "summary_of_the_method": "as §5"}, "[16]": {"system": "Stenotrophomonas maltophilia", "assay": "Antibacterial activity against Stenotrophomonas maltophilia ATCC 13637 assessed as fold reduction of MIC in presence of efflux pump inhibitor PAbetaN incubated for 18 hrs by broth microdilution method", "assay_type": "functional", "summary_of_the_method": "as §2"}, "[17]": {"system": "Candida albicans", "assay": "Antifungal activity against Candida albicans ATCC 90028 assessed as diameter of zone inhibition incubated for 24 hrs by CLSI disc diffusion method", "assay_type": "functional", "summary_of_the_method": "as §1"}, "[18]": {"system": "Burkholderia cepacia", "assay": "Antibacterial activity against Burkholderia cepacia ATCC 25416 measured after 18 hrs by CLSI broth dilution method", "assay_type": "functional", "conditions": "ATCC 25416, 18 h", "summary_of_the_method": "as §5"}, "[19]": {"system": "Meyerozyma guilliermondii", "assay": "Antifungal activity against Candida guilliermondii IBA 155 assessed as diameter of zone inhibition incubated for 24 hrs by CLSI disc diffusion method", "assay_type": "functional", "summary_of_the_method": "as §1"}, "[20]": {"system": "Acinetobacter baumannii", "assay": "Antibacterial activity against Acinetobacter baumannii ATCC 19606 measured after 18 hrs by CLSI broth dilution method", "assay_type": "functional", "conditions": "ATCC 19606, 18 h", "summary_of_the_method": "as §5"}, "[21]": {"system": "Enterobacter cloacae", "assay": "Antibacterial activity against Enterobacter cloacae DSM 6234 measured after 18 hrs by CLSI broth dilution method", "assay_type": "functional", "conditions": "DSM 6234, 18 h", "summary_of_the_method": "as §5"}, "[22]": {"system": "Candida parapsilosis", "assay": "Antifungal activity against Candida parapsilosis ATCC 22019 assessed as diameter of zone inhibition incubated for 24 hrs by CLSI disc diffusion method", "assay_type": "functional", "summary_of_the_method": "as §1"}, "[23]": {"system": "Escherichia coli", "assay": "Antibacterial activity against Escherichia coli ATCC 25922 assessed as diameter of zone inhibition measured after 18 hrs by CLSI disc diffusion method", "assay_type": "functional", "summary_of_the_method": "as §3"}, "[24]": {"system": "Serratia marcescens", "assay": "Antibacterial activity against Serratia marcescens ATCC 13880 measured after 18 hrs by CLSI broth dilution method", "assay_type": "functional", "conditions": "ATCC 13880, 18 h", "summary_of_the_method": "as §5"}, "[25]": {"system": "Proteus mirabilis", "assay": "Antibacterial activity against Proteus mirabilis ATCC 12453 assessed as fold reduction of MIC in presence of efflux pump inhibitor PAbetaN incubated for 18 hrs by broth microdilution method", "assay_type": "functional", "summary_of_the_method": "as §2"}, "[26]": {"system": "Bordetella bronchiseptica", "assay": "Antibacterial activity against Bordetella bronchiseptica ATCC 4617 assessed as diameter of zone inhibition measured after 18 hrs by CLSI disc diffusion method", "assay_type": "functional", "summary_of_the_method": "as §3"}, "[27]": {"system": "Proteus mirabilis", "assay": "Antibacterial activity against Proteus mirabilis ATCC 12453 measured after 18 hrs by CLSI broth dilution method", "assay_type": "functional", "conditions": "ATCC 12453, 18 h", "summary_of_the_method": "as §5"}, "[28]": {"system": "Enterococcus faecalis", "assay": "Antibacterial activity against Enterococcus faecalis ATCC 29212 measured after 18 hrs by CLSI broth dilution method", "assay_type": "functional", "conditions": "ATCC 29212, 18 h", "summary_of_the_method": "as §5"}, "[29]": {"system": "Klebsiella pneumoniae", "assay": "Antibacterial activity against Klebsiella pneumoniae ATCC 13883 measured after 18 hrs by CLSI broth dilution method", "assay_type": "functional", "conditions": "ATCC 13883, 18 h", "summary_of_the_method": "as §5"}, "[30]": {"system": "Serratia marcescens", "conditions": "ATCC 13880"}, "[31]": {"system": "Staphylococcus epidermidis", "assay": "Antibacterial activity against Staphylococcus epidermidis ATCC 12228 assessed as diameter of zone inhibition measured after 18 hrs by CLSI disc diffusion method", "assay_type": "functional", "summary_of_the_method": "as §3"}, "[32]": {"system": "Staphylococcus aureus", "assay": "Antibacterial activity against Staphylococcus aureus ATCC 6538P assessed as diameter of zone inhibition measured after 18 hrs by CLSI disc diffusion method", "assay_type": "functional", "summary_of_the_method": "as §3"}, "[33]": {"system": "Pseudomonas aeruginosa", "assay": "Antibacterial activity against Pseudomonas aeruginosa ATCC 27853 measured after 18 hrs by CLSI broth dilution method", "assay_type": "functional", "conditions": "ATCC 27853, 18 h", "summary_of_the_method": "as §5"}, "[34]": {"system": "Acinetobacter baumannii", "assay": "Antibacterial activity against Acinetobacter baumannii ATCC 19606 assessed as diameter of zone inhibition measured after 18 hrs by CLSI disc diffusion method", "assay_type": "functional", "summary_of_the_method": "as §3"}, "[35]": {"system": "Staphylococcus aureus", "assay": "Antibacterial activity against Staphylococcus aureus ATCC 6538P measured after 18 hrs by CLSI broth dilution method", "assay_type": "functional", "summary_of_the_method": "as §5"}, "[36]": {"assay": "Dissociation constant, pKa1 of compound in 0.1 M NaOH by potentiometric analysis", "assay_type": "physicochemical"}}, "note": "Activity calls are given as the source filed them. The rule behind the calls is not given here."}
{"molecule": "C[Si]1(C)OB(O)c2ccc(B(O)O)cc21", "values": [{"measurement": "diameter of the inhibition zone (DIZ)", "setting": "[1]", "result": "inactive"}, {"measurement": "diameter of the inhibition zone (DIZ)", "setting": "[2]", "result": "inactive"}, {"measurement": "fold change (FC)", "setting": "[3]", "result": 8}, {"measurement": "diameter of the inhibition zone (DIZ)", "setting": "[4]", "result": "inactive"}, {"measurement": "diameter of the inhibition zone (DIZ)", "setting": "[5]", "result": 12, "unit": "mm"}, {"measurement": "DIZ", "setting": "[6]", "result": "inactive"}, {"measurement": "fold change (FC)", "setting": "[7]", "result": 4}, {"measurement": "diameter of the inhibition zone (DIZ)", "setting": "[8]", "result": "inactive"}, {"measurement": "MIC", "setting": "[9]", "result": 200, "unit": "µg/mL"}, {"measurement": "MIC", "setting": "[10]", "result": "> 400", "unit": "µg/mL"}, {"measurement": "MIC", "setting": "[11]", "result": 400, "unit": "µg/mL"}, {"measurement": "diameter of the inhibition zone (DIZ)", "setting": "[12]", "result": 19, "unit": "mm"}, {"measurement": "diameter of the inhibition zone (DIZ)", "setting": "[13]", "result": "inactive"}, {"measurement": "MIC", "setting": "[14]", "result": "> 400", "unit": "µg/mL"}, {"measurement": "MIC", "setting": "[15]", "result": 200, "unit": "µg/mL"}, {"measurement": "fold change (FC)", "setting": "[16]", "result": 8}, {"measurement": "diameter of the inhibition zone (DIZ)", "setting": "[17]", "result": "inactive"}, {"measurement": "MIC", "setting": "[18]", "result": "> 400", "unit": "µg/mL"}, {"measurement": "diameter of the inhibition zone (DIZ)", "setting": "[19]", "result": "inactive"}, {"measurement": "MIC", "setting": "[20]", "result": "> 400", "unit": "µg/mL"}, {"measurement": "MIC", "setting": "[21]", "result": "> 400", "unit": "µg/mL"}, {"measurement": "diameter of the inhibition zone (DIZ)", "setting": "[22]", "result": "inactive"}, {"measurement": "diameter of the inhibition zone (DIZ)", "setting": "[23]", "result": "inactive"}, {"measurement": "MIC", "setting": "[24]", "result": "> 400", "unit": "µg/mL"}, {"measurement": "fold change (FC)", "setting": "[25]", "result": 4}, {"measurement": "diameter of the inhibition zone (DIZ)", "setting": "[26]", "result": "inactive"}, {"measurement": "MIC", "setting": "[27]", "result": "> 400", "unit": "µg/mL"}, {"measurement": "MIC", "setting": "[28]", "result": 200, "unit": "µg/mL"}, {"measurement": "MIC", "setting": "[29]", "result": "> 400", "unit": "µg/mL"}, {"measurement": "DIZ", "setting": "[30]", "result": "inactive"}, {"measurement": "diameter of the inhibition zone (DIZ)", "setting": "[31]", "result": 32, "unit": "mm"}, {"measurement": "diameter of the inhibition zone (DIZ)", "setting": "[32]", "result": 14, "unit": "mm"}, {"measurement": "MIC", "setting": "[33]", "result": "> 400", "unit": "µg/mL"}, {"measurement": "diameter of the inhibition zone (DIZ)", "setting": "[34]", "result": "inactive"}, {"measurement": "MIC", "setting": "[35]", "result": 200, "unit": "µg/mL"}, {"measurement": "pKa", "setting": "[36]", "result": 7.7}]}
